Assay results gathered from unrelated publications.
Compare with care: the assays were run in different laboratories.
Target: Dual specificity mitogen-activated protein kinase kinase 2 (MAP2K2, Homo sapiens, UniProt P36507)

The remaining binding of `CN(C)c1ncc(F)c(-c2cnn3ncccc23)n1` is reported as 74% (binding; 1 µM).
With `FC(F)(F)Oc1cccc(-c2cnc3ccc(-c4ccncc4)nn23)c1` the remaining binding was 72% (cell-free assay, competition with immobilised ligand; 5 µM).
The remaining binding of `CC(=O)Nc1c(C(C)=O)c(=O)n(C)c2nc(-c3ccc(Cl)cc3Cl)c(-c3ccc(Cl)cc3)cc12` is reported as 100% (cell-free assay, competition with immobilised ligand; 1 µM).
For `O=C(c1ccc(Nc2ncc(Cl)c(-c3ccc(Cl)s3)n2)cc1)N1CCC(N2CCCC2)CC1`, the remaining binding was 15% (binding, competition with immobilised ligand; 1 µM).
`C[C@H]1CCN(c2nccc(-c3cnn4ncccc34)n2)C1` has a remaining binding of 100% (binding; 1 µM).
`O=C(Nc1cccnn1)N1CC(C/C=C/c2cncc(Oc3ccc(C(F)(F)F)cn3)n2)C1` has a remaining binding of 95% (cell-free assay, competition with immobilised ligand; 1 µM).
For `O=C(NCC1CCOCC1)c1n[nH]cc1NC(=O)c1c(F)cccc1F`, the remaining binding was 100% (binding, competition with immobilised ligand; 1 µM).
With `CNC(=O)[C@@H]1CC[C@@H](n2c(-c3ccc4cnccc4c3)nc3ccc(C(=O)NCc4cccc(C(N)=O)c4)cc32)C1` the remaining binding was 79% (binding, competition with immobilised ligand; 1 µM).
For `Cc1noc([C@H]2C[C@@H](c3ccc(C(F)(F)F)cc3)CN(C(=O)N3CCS(=O)(=O)C3)C2)n1`, the remaining binding was 90% (cell-free assay, competition with immobilised ligand; 1 µM).
With `Cc1cnn2ncc(-c3ccnc(N(C)C)n3)c2c1` the remaining binding was 100% (binding; 1 µM).
With `O=C(O)[C@@H]1[C@@H](Cn2nnc3ccccc3c2=O)CC[C@H]1C(=O)c1ccc(OCCC2CCOCC2)cc1` the remaining binding was 100% (cell-free assay, competition with immobilised ligand; 1 µM).
`C[C@@H]1CN(c2ccc3ncc(-c4ccc5[nH]nc(C6CC6)c5c4)n3n2)C[C@H](C)O1` has a remaining binding of 100% (binding, competition with immobilised ligand; 0.5 µM).
`CC(C)(C)c1ccc(-c2nc(CBr)nn2-c2cccc(O)c2)cc1` gave a remaining binding of 90% (cell-free assay, competition with immobilised ligand; 10 µM).
With `O=C(c1ccc(Nc2ncc(Cl)c(-c3cc4ccccc4s3)n2)cc1)N1CCC(N2CCCC2)CC1` the remaining binding was 27% (binding, competition with immobilised ligand; 1 µM).
`N[C@@H]1CCN(c2nccc(-c3cnn4ncccc34)n2)C1` has a remaining binding of 84% (binding; 1 µM).
The remaining binding of `O=C(NCCCN1CCOCC1)c1ccc(Nc2ncc(Cl)c(-c3ccc(Cl)s3)n2)cc1` is reported as 59% (binding, competition with immobilised ligand; 1 µM).
With `CN(C)CC#Cc1ccc(OCCCc2sc(N3CCc4cccc(C(=O)Nc5nc6ccccc6s5)c4C3)nc2C(=O)O)c(F)c1` the remaining binding was 100% (cell-free assay, competition with immobilised ligand; 1 µM).
The remaining binding of `C=CC(=O)N1CCC(C(=O)NCC(=O)N2CCN(c3nc(-c4cnc(N)nc4C(F)F)nc(N4CCOCC4)n3)CC2)CC1` is reported as 59% (binding, competition with immobilised ligand; 1 µM).
`COc1cnc(Nc2cccc(S(N)(=O)=O)c2)nc1N1CCN(c2ccccc2)C(=O)C1` has a remaining binding of 94% (binding, competition with immobilised ligand; 1 µM).
`CCOC(=O)c1cc2cc(-c3cc(C(=O)NCc4ccc(C(=O)O)cc4)nn3C)ccc2[nH]1` gave a remaining binding of 83% (cell-free assay, competition with immobilised ligand; 0.1 µM).
The remaining binding of `CN(c1nccc(-c2cnn3ncccc23)n1)C1CC1` is reported as 100% (binding; 1 µM).
For `CO[C@@H](C)c1c(Nc2ccc([C@@H](N(C)C(=O)C3CCS(=O)(=O)CC3)C(F)(F)F)cc2)cnc2cc(Cl)nn12`, the remaining binding was 97% (cell-free assay, competition with immobilised ligand; 1 µM).
For `COc1ccnn2ncc(-c3ccnc(N(C)C)n3)c12`, the remaining binding was 100% (binding; 1 µM).
`N#Cc1ccccc1CSc1nnc2c(n1)[nH]c1ccccc12` has a remaining binding of 87% (binding, competition with immobilised ligand; 10 µM).
